Results of several laboratories.
Peroxisome proliferator-activated receptor alpha: Peroxisome proliferator-activated receptor alpha (Rattus norvegicus, UniProt P37230)
GPR84: G-protein coupled receptor 84 (GPR84, Homo sapiens, UniProt Q9NQS5)

With `Cc1cc2nc3c(=O)[nH]c(=O)nc-3n(C[C@H](O)[C@H](O)[C@H](O)COP(=O)(O)OP(=O)(O)OC[C@H]3O[C@@H](n4cnc5c(N)ncnc54)[C@H](O)[C@@H]3O)c2cc1C` the Kd was 77 nM (Probable ATP-dependent RNA helicase DDX6 (Homo sapiens, UniProt P26196); binding; lysate).
With `Cc1nc(-c2ccc(C(F)(F)F)cc2)sc1C(=O)NCc1ccc(OC(C)(C)C(=O)O)cc1` the EC50 was 2200 nM (Peroxisome proliferator-activated receptor alpha; reporter gene, agonist, luciferase).
The IC50 of `CN1CCN(c2ccc(Nc3ncc4cc(C#N)c(=O)n(C5CCCC5)c4n3)cc2)CC1` is reported as > 10000 nM (Mitogen-activated protein kinase 8 (MAPK8, Homo sapiens, UniProt P45983); enzyme activity, inhibitor).
The IC50 of `C=CC(=O)Nc1cc(Nc2nccc(-c3cn(C4CC4)c4ccccc34)n2)c(OC)cc1N(C)CCN(C)C` is reported as 17.2 nM (Epidermal growth factor receptor (EGFR, Homo sapiens, UniProt P00533, G719C); enzyme activity, inhibitor, TR-FRET).
With `CCCC[C@H](NC(=O)[C@H](CO)NC(=O)[C@H](Cc1ccc(O)cc1)NC(=O)[C@H](CO)NC(C)=O)C(=O)N[C@@H](CCC(=O)O)C(=O)N[C@@H](Cc1c[nH]cn1)C(=O)N[C@@H](C)C(=O)N[C@@H](CCCNC(=N)N)C(=O)N[C@@H](Cc1c[nH]c2ccccc12)C(=O)NCC(=O)N[C@@H](CCCCN)C(=O)N1CCC[C@H]1C(=O)N[C@H](C(=O)NCC(=O)N[C@@H](CCCCN)C(=O)N[C@@H](CCCCN)C(=O)N[C@@H](CCCNC(=N)N)C(N)=O)C(C)C` the EC50 was 7.8 nM (Melanocyte-stimulating hormone receptor (MC1R, Homo sapiens, UniProt Q01726); cAMP, agonist).
`O=c1cc(NCCc2cccs2)[nH]c(=O)[nH]1` gave an EC50 of 191 nM (GPR84; cAMP, agonist).
The EC50 of `Cc1cccc(Nc2cc(Cl)nc(SCC(=O)O)n2)c1C` is reported as 9500 nM (Peroxisome proliferator-activated receptor alpha; reporter gene, agonist, luciferase).
With `CC(C)(C)c1ccc(CCNc2cc(=O)[nH]c(=O)[nH]2)cc1` the EC50 was 43.7 nM (GPR84; cAMP, agonist).
For `CC(=O)N[C@H]1CSSC[C@@H](C(=O)N[C@@H](Cc2c[nH]c3ccccc23)C(N)=O)NC(=O)[C@H](Cc2ccccc2)NC(=O)[C@H](CCCNC(=N)N)NC1=O`, the IC50 was 1200 nM (Melanocortin receptor 3 (MC3R, Homo sapiens, UniProt P41968); ligand displacement, radioligand).
The EC50 of `CC(C)c1nc2cc(OCCCCN3CCN(c4cccc5c4OCCN5)CC3)ccc2s1` is reported as 2.8 nM (D(2) dopamine receptor (DRD2, Homo sapiens, UniProt P14416); cAMP, agonist, luciferase).
For `CCC(C)N1CCCn2c1nc1c2c(=O)n(C)c(=O)n1C` (centres unmarked), the Ki was > 10 µM (Adenosine receptor A3 (ADORA3, Homo sapiens, UniProt P0DMS8); ligand displacement, radioligand; cell membranes).
